As usually defined, the MIC is the lowest concentration that inhibits growth of the organism. Broadly, the CC50 is the concentration that lowers cell viability or growth by half.

Converted amounts (≈) assume the structure as drawn. The source made the active and inactive calls. The rule behind the calls is not given here. Bounds are passed on as bounds.

Results on 7 compounds are retold here after ChEMBL document CHEMBL4819096, “Antibacterial activity of noscapine analogs” (Bioorg Med Chem Lett, 2021).

The subject of series [1] is Escherichia coli. In words: Antibacterial activity against Escherichia coli assessed as inhibition of bacterial growth measured after 16 to 20 hrs by two-fold serial microbroth dilution method. The series is classed as functional. The conditions noted are these: time 16-20 hrs. In a few lines: (§1)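 Broth microdilution in LB and M9 medium. Inoculum adjusted to about 5 × 10⁵ cells/ml. Compound diluted twofold serially in microplate wells, then plates covered and incubated at 37 °C with shaking. Growth read as OD600. MIC taken as the lowest concentration giving no growth after 16–20 h.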
(Dilution methods test growth across graded concentrations, often in twofold steps.)

Series [2] is described as follows: Cytotoxicity against human HEK293 cells assessed as reduction in cell viability measured after 28 hrs by PrestoBlue reagent based fluorescence analysis. In a few lines:
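HEK293 cells seeded at 25*10³ per well in DMEM with 10% FBS, 2 mM L-Glu and 50 µg/ml gentamicin. Cells held 24 h at 37 °C, 5% CO2 before compound was added (final DMSO 0.1%), then incubated 28 h. Viability read by PrestoBlue fluorescence at 590 nm, expressed relative to 0.1% DMSO control (100%). CC50 derived by curve fitting.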

For series [3], the system named is Escherichia coli. Put plainly: Antibacterial activity against ampicillin/cefotaxime/tetracycline/ceftriaxone-resistant Escherichia coli mx7 assessed as inhibition of bacterial growth measured after 16 to 20 hrs by two-fold serial microbroth dilution method. Type of series: functional, organism-based. Conditions: time 16-20 hrs. In a few lines: (§2)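 Broth microdilution MIC in LB and M9 medium. Inoculum adjusted to about 5 × 10⁵ cells/ml. Compound serially diluted twofold. Plates covered and incubated at 37 °C with shaking. OD600 read; MIC taken as the lowest concentration giving no growth after 16–20 h.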

The subject of series [4] is Enterobacter cloacae. Put plainly: Antibacterial activity against ampicillin/cefotaxime/tetracycline/ceftriaxone-resistant Enterobacter cloacae O3 assessed as inhibition of bacterial growth measured after 16 to 20 hrs by two-fold serial microbroth dilution method. The series is classed as functional, organism-based. The conditions noted are these: time 16-20 hrs. In a few lines:
as §2

The subject of series [5] is Morganella morganii. In words: Antibacterial activity against Morganella morganii R36 assessed as inhibition of bacterial growth measured after 16 to 20 hrs by two-fold serial microbroth dilution method. Type of series: functional, organism-based. Conditions: time 16-20 hrs. An outline of the steps:
as §1

Series [6] relates to Pseudomonas aeruginosa. In words: Antibacterial activity against Pseudomonas aeruginosa R42 assessed as inhibition of bacterial growth measured after 16 to 20 hrs by two-fold serial microbroth dilution method. The series is classed as functional, organism-based. Conditions: time 16-20 hrs. An outline of the steps:
as §1

The subject of series [7] is Klebsiella pneumoniae. Put plainly: Antibacterial activity against ampicillin/fosfomycin-resistant Klebsiella pneumonia 181210171-2 assessed as inhibition of bacterial growth measured after 16 to 20 hrs by two-fold serial microbroth dilution method. Type of series: functional, organism-based. Conditions: time 16-20 hrs. In a few lines:
as §2

In series [8] the test system is Enterobacter. In words: Antibacterial activity against Enterobacter sp. O54 assessed as inhibition of bacterial growth measured after 16 to 20 hrs by two-fold serial microbroth dilution method. Type of series: functional, organism-based. Conditions: time 16-20 hrs. In a few lines: as §1
Series [9] deals with Proteus sp. Put plainly: Antibacterial activity against ampicillin/cefotaxime/tetracycline/ceftriaxone/fosfomycin-resistant Proteus sp. O14 assessed as inhibition of bacterial growth measured after 16 to 20 hrs by two-fold serial microbroth dilution method. The series is classed as functional, organism-based. The conditions noted are these: time 16-20 hrs. An outline of the steps:
as §2

Series [10] concerns Citrobacter koseri. In words: Antibacterial activity against Citrobacter koseri R38 assessed as inhibition of bacterial growth measured after 16 to 20 hrs by two-fold serial microbroth dilution method. The series is classed as functional, organism-based. The conditions noted are these: time 16-20 hrs. In a few lines: as §1
In series [11] the test system is Pseudomonas aeruginosa. In words: Antibacterial activity against ampicillin/cefotaxime-resistant Pseudomonas aeruginosa ATCC 27853 assessed as inhibition of bacterial growth measured after 16 to 20 hrs by two-fold serial microbroth dilution method. Type of series: functional, organism-based. Conditions: time 16-20 hrs. In a few lines:
as §2

Series [12] deals with Hafnia alvei. In words: Antibacterial activity against Ampicillin resistant Hafnia alvei O31 assessed as inhibition of bacterial growth measured after 16 to 20 hrs by two-fold serial microbroth dilution method. The series is classed as functional, organism-based. Conditions: time 16-20 hrs. In a few lines: as §2
Series [13] deals with Proteus vulgaris. In words: Antibacterial activity against Proteus vulgaris O41 assessed as inhibition of bacterial growth measured after 16 to 20 hrs by two-fold serial microbroth dilution method. Type of series: functional, organism-based. The conditions noted are these: time 16-20 hrs. An outline of the steps: as §1
The subject of series [14] is Candida albicans. In words: Antibacterial activity against ampicillin/cefotaxime/tetracycline/ceftriaxone/fosfomycin-resistant Candida albicans 181210169-1 assessed as inhibition of fungal growth measured after 16 to 20 hrs by two-fold serial microbroth dilution method. Conditions: time 16-20 hrs. The series is classed as functional, organism-based. An outline of the steps: as §2

In series [15] the test system is Klebsiella aerogenes. Put plainly: Antibacterial activity against Enterobacter aerogenes R41 assessed as inhibition of bacterial growth measured after 16 to 20 hrs by two-fold serial microbroth dilution method. Type of series: functional, organism-based. Conditions: time 16-20 hrs. An outline of the steps: as §1
In series [16] the test system is Klebsiella oxytoca. In words: Antibacterial activity against Klebsiella oxytoca R48 assessed as inhibition of bacterial growth measured after 16 to 20 hrs by two-fold serial microbroth dilution method. Type of series: functional, organism-based. The conditions noted are these: time 16-20 hrs. An outline of the steps:
as §1

For series [17], the system named is Staphylococcus aureus. Put plainly: Antibacterial activity against Fosfomycin resistant Staphylococcus aureus ATCC USA 206 assessed as inhibition of bacterial growth measured after 16 to 20 hrs by two-fold serial microbroth dilution method. Conditions: time 16-20 hrs. The series is classed as functional, organism-based. In a few lines: as §2
The test system of series [18] is Bacillus subtilis. Put plainly: Antibacterial activity against Bacillus subtilis 3HM assessed as inhibition of bacterial growth measured after 16 to 20 hrs by two-fold serial microbroth dilution method. The series is classed as functional, organism-based. The conditions noted are these: time 16-20 hrs. In a few lines:
as §1

For series [19], the system named is Escherichia coli. Put plainly: Antibacterial activity against Escherichia coli ATCC25922 assessed as inhibition of bacterial growth measured after 16 to 20 hrs by two-fold serial microbroth dilution method. Type of series: functional, organism-based. The conditions noted are these: ATCC 25922, time 16-20 hrs. An outline of the steps:
as §1

For series [20], the system named is Aeromonas. In words: Antibacterial activity against Aeromonas sp. O9 assessed as inhibition of bacterial growth measured after 16 to 20 hrs by two-fold serial microbroth dilution method. Type of series: functional, organism-based. The conditions noted are these: time 16-20 hrs. An outline of the steps:
as §1

The test system of series [21] is HEK293. Put plainly: Induction of cell cycle arrest in human HEK293 cells assessed as increase in accumulation of cells at S phase at 12.6 uM after 24 hrs by propidium iodide staining based flow cytometry. The conditions noted are these: hek293, 24 h. An outline of the steps: (§3)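 HEK293 cells exposed to compound or vehicle (0.1% DMSO), then harvested by centrifugation (400 × g, 5 min). Fixed/permeabilized in ice-cold 70% ethanol for 24 h at −20 °C, PBS-washed twice, treated with RNase A (0.5 mg/ml) for 5 min at room temperature, then PI (50 µg/ml) for 30 min. DNA content measured by flow cytometry on a linear scale. At least duplicate runs; mean ± S.E.M.; Wilcoxon test versus vehicle.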
(A flow cytometer gives signals particle by particle.)

The subject of series [22] is HEK293. Put plainly: Induction of cell cycle arrest in human HEK293 cells assessed as increase in accumulation of apoptotic cells at sub G1 phase at 12.6 uM after 72 hrs by propidium iodide staining based flow cytometry. Conditions: hek293, 72 h. An outline of the steps: as §3

For the compound `COc1c2c(cc3c1C(CC(=O)c1ccc(CC(C)C)cc1)[N+](C)(C)CC3)OCO2` (configuration not stated), the MIC in series [1] was 23.3 µM. For the same compound, the half-maximal cytotoxic concentration (CC50) at 28 h in series [2] turned out to be 13.3 µM. Also, the outcome in series [3], in series [4], in series [5], in [6], in series [7] and in series [8] was Active. Moreover, the outcome in series [9], in series [10], in [12], in series [13], in [14] and in series [15] was Active. Further, the result in series [16], in series [17], in series [18], in series [19] and in series [20] was Active. In addition, the outcome in series [11] was inactive.

For `COc1c2c(cc3c1C(CC(=O)c1c(O)n(C)c(=S)n(C)c1=O)N(C)CC3)OCO2` (configuration not stated), the MIC in series [1] stood at 115 µM (≈ 50 µg/mL). Moreover, the CC50 at 28 h in series [2] is above 100 µM. Moreover, the result in [3], in series [4], in [5], in series [6], in series [7] and in series [9] was inactive. Moreover, the result in [10], in series [11], in [12], in [13], in series [15] and in [16] was inactive. Also, the outcome in [19] and in series [20] was inactive. Also, the outcome in series [8], in series [14], in series [17] and in series [18] was Active.

On to `CCOc1ccc(/C=C/C(=O)CC2c3c(cc4c(c3OC)OCO4)CC[N+]2(C)C)cc1` (configuration not stated), for which the MIC in series [1] is 90.7 µM. Also, the CC50 at 28 h in series [2] was determined as 17.8 µM. Further, the outcome in [3], in series [4], in series [5], in series [6], in [7] and in series [8] was inactive. In addition, the outcome in series [9], in series [10], in [11], in [12], in series [14] and in series [15] was inactive. The outcome in [16], in series [18], in series [19] and in [20] was inactive. Further, the outcome in [13] and in [17] was Active.

As to `CCCc1ccc(C(=O)CC2c3c(cc4c(c3OC)OCO4)CC[N+]2(C)C)cc1.[I-]` (configuration not stated), the minimal inhibitory concentration (MIC) in [1] turned out to be 11.3 µM. In addition, the CC50 at 28 h in [2] was 12.6 µM. Moreover, the Activity result in [21] and in series [22] was “Toxic” in each case. Also, the result in series [3], in [4], in series [5], in series [6], in series [7] and in series [8] was Active. The result in series [9], in series [12], in series [13], in [14], in series [15] and in series [17] was Active. Moreover, the result in series [18], in series [19] and in series [20] was Active. Also, the outcome in series [10], in series [11] and in series [16] was inactive.

For `COc1c2c(cc3c1C(CC(=O)c1ccc4c5c(cccc15)CC4)[N+](C)(C)CC3)OCO2` (configuration not stated), in series [1], the MIC worked out at 12.2 µM. In series [2], the CC50 at 28 h was found to be 17 µM. Also, the outcome in series [3], in series [4], in series [5], in [6], in [7] and in [8] was inactive. Further, the outcome in series [9], in series [10], in series [11], in series [12], in series [13] and in [14] was inactive. In addition, the result in [15], in series [16], in series [17], in [19] and in series [20] was inactive. In [18], the result was Active.

As to `COc1c2c(cc3c1C(CC(=O)/C=C/C1C(C)=CCCC1(C)C)[N+](C)(C)CC3)OCO2` (configuration not stated), the minimal inhibitory concentration (MIC) in series [1] amounted to 22.6 µM. Further, the half-maximal cytotoxic concentration (CC50) at 28 h in series [2] is 16.2 µM. Also, the result in series [3], in series [4], in series [5], in series [6], in [7] and in series [8] was inactive. Moreover, the outcome in series [9], in series [10], in series [11], in series [12], in series [13] and in series [14] was inactive. Further, the outcome in [15], in [16], in series [17], in [19] and in series [20] was inactive. In addition, in series [18], the outcome was Active.

In the case of `COc1c2c(cc3c1C(CC(=O)/C=C/C1CC=C(C)CC1C)[N+](C)(C)CC3)OCO2` (configuration not stated), the MIC in series [1] stood at 46.3 µM. In series [2], the CC50 at 28 h came to 10.4 µM. Further, the result in [3], in series [5], in [14], in series [17], in [18] and in series [19] was Active. Moreover, the result in series [4], in [6], in series [7], in series [8], in series [9] and in series [10] was inactive. The outcome in series [11], in series [12], in [13], in series [15], in [16] and in series [20] was inactive.
